Screening results deposited in PubChem by The Scripps Research Institute Molecular Screening Center.
SIAE inh – human SIAE inhibitors, primary screen, biochemical, fluorescence polarization, FP-Rh probe, 1536-well HTS; SIAE FP-Rh probe binding; hit rate 0.69% among 370,000; inhibition, % at 9.66 µM;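 active = inhibition above a cutoff: mean of compounds within the control limits plus 3 SD of those, cut at about 17% in these data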;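 note: 0% = plate median of compound wells and 100% = probe without SIAE protein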
LEDGF integ inh – blockers of LEDGF/p75-dependent integrase strand transfer – biochemical, TR-FRET, high throughput, primary screen. hit rate 0.64% among 370,000. HIV-1 integrase (with human LEDGF/p75). TR-FRET IN-LEDGF/p75 DNA integration, Eu/Cy5. inhibition, % at 3.7 µM;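 active = inhibition above the screen-wide mean plus 3 SD, cut at about 13% in these data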;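 note: signal is the Cy5 over europium emission ratio at 671 and 618 nm; 0% = plate median of compound wells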
TDP2 absorb – human TDP2 enzyme inhibitors, primary screen, biochemical, epi absorbance, recombinant enzyme | hit rate 0.34% among 370,000 | Tyrosyl-DNA phosphodiesterase 2 (Homo sapiens), O95551 | T5PNP hydrolysis, p-nitrophenol absorbance 415 nm | inhibition, % at 12.8 µM;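 active = inhibition above the mean of all tested compounds plus 3 SD, set per campaign, cut at about 25% in these data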;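 note: 0% = DMSO with enzyme and 100% = buffer with substrate but no TDP2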
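System: recombinant human TDP2 / Amount: 120 nM TDP2 per well / Also added: 5 mM T5PNP chromogenic substrate / Doses: 12.8 µM single point, 1% DMSO / Incubation: 2 h at 37 °C / Detection: p-Nitrophenol epi absorbance / Evaluation: % inhibition relative to enzyme-containing and enzyme-free wells / Repeats: singlicate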
UHRF1 MBD2 ctr – UHRF1 methylated DNA binding inhibitors, primary screen, counter-screen for MBD2 inhibitor project, biochemical, TR-FRET, human UHRF1, single concentration; E3 ubiquitin-protein ligase UHRF1 (Homo sapiens), Q96T88; UHRF1 binding to methylated oligo; inhibition, % at 4.4 µM; hit rate 0.75% among 370,000; in the data active = inhibition above about 21%;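 note: UHRF1 SRA domain binding a hemimethylated CpG hairpin DNA probe; 0% = median of test compound wells and 100% = reference inhibitor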
MBD2 DNA inh – inhibitors of MBD2 binding to methylated DNA, primary screen, biochemical, TR-FRET, DNA-binding domain, human; MBD2 binding to methylated oligonucleotide; inhibition, % at 4.4 µM; hit rate 0.31% among 370,000; in the data active = inhibition above about 13%
PRMT1 FP inh – PRMT1 methyltransferase inhibitors, primary screen, biochemical, fluorescence polarization. Protein arginine N-methyltransferase 1 (Homo sapiens), Q99873. recombinant PRMT1, activity-based probe fluorescence polarization. inhibition, % at 2.79 µM. hit rate 1.3% among 370,000;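 active = inhibition above about 21% made by adding two undisclosed values, limit read from the data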
Target sequence (Q99873 whole entry, looked up): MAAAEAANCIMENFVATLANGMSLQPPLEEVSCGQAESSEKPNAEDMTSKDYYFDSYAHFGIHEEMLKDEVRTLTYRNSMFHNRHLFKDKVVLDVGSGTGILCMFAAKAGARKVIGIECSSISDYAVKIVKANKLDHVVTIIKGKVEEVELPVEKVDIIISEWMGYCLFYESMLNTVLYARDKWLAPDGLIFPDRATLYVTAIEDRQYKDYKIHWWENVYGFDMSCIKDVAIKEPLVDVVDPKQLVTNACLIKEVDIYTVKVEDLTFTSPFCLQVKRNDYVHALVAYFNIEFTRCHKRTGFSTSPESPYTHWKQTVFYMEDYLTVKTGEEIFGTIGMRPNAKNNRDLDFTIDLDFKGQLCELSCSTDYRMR
PRMT1 confirm – PRMT1 methyltransferase inhibitors, confirmation, biochemical, fluorescence polarization, triplicate; recombinant His-PRMT1, activity-based probe fluorescence polarization; shares compounds with PRMT1 FP inh; inhibition, % at 2.79 µM; hit rate 42% among 3,300;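 active = mean inhibition across replicates above the hit cutoff derived for the earlier primary screen, cut at about 22% in these data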
Starred values were filed as active, the others as inactive. In the library only some 3.3% were active in any assay of this set; here they are far more common.

Results for CC(C)N(C(=O)[C@H]1C[C@H](CC(=O)NCCc2ccccn2)C(=O)N2CCc3c([nH]c4cc(-c5ccco5)ccc34)[C@]12C)C(C)C ?
SIAE inh: -9; LEDGF integ inh: 9; TDP2 absorb: -11; UHRF1 MBD2 ctr: -1; MBD2 DNA inh: 0; PRMT1 FP inh: 40*; PRMT1 confirm: 1

What do the screens show for `N#Cc1ccsc1NC(=O)COc1ccc(-c2nnco2)cc1`?
SIAE inh: -7; LEDGF integ inh: -2; TDP2 absorb: 10; UHRF1 MBD2 ctr: -1; MBD2 DNA inh: -3; PRMT1 FP inh: 2

What do the screens show for `Cc1cccc(NC(=O)c2cc(-c3ccco3)nc3ccccc23)n1`?
SIAE inh: 1; LEDGF integ inh: 1; TDP2 absorb: 5; UHRF1 MBD2 ctr: -2; MBD2 DNA inh: 0; PRMT1 FP inh: 35*; PRMT1 confirm: 9

Results for CC(=O)Nc1ccc(C2=NNC(=NCC3CCCO3)SC2)cc1 (stereo not drawn) ?
SIAE inh: 0; LEDGF integ inh: 6; TDP2 absorb: -6; UHRF1 MBD2 ctr: 3; MBD2 DNA inh: 2; PRMT1 FP inh: 41*; PRMT1 confirm: 33*

How did NC(=O)C1CCN(C2CC(=O)N(c3cccc(F)c3)C2=O)CC1 (stereo not drawn) do in these assays?
SIAE inh: -10; LEDGF integ inh: 0; TDP2 absorb: -4; UHRF1 MBD2 ctr: 0; MBD2 DNA inh: 3; PRMT1 FP inh: 29*; PRMT1 confirm: 2

Results for CCN(Cc1ccccc1OC)CC1CCCN(CCc2cccc(OC)c2)C1 (stereo not drawn) ?
SIAE inh: -3; LEDGF integ inh: -4; TDP2 absorb: 4; UHRF1 MBD2 ctr: 4; MBD2 DNA inh: 4; PRMT1 FP inh: 2

How did CCN1C(=O)/C(=C/c2ccc(C)o2)N(C)C1=S do in these assays?
SIAE inh: 0; LEDGF integ inh: -5; TDP2 absorb: -12; UHRF1 MBD2 ctr: 2; MBD2 DNA inh: 4; PRMT1 FP inh: 45*; PRMT1 confirm: 1

Results for CN(C)c1ccc(C(=O)OCC(=O)NC2CCCCC2)cc1 ?
SIAE inh: -2; LEDGF integ inh: 0; TDP2 absorb: -13; UHRF1 MBD2 ctr: 4; MBD2 DNA inh: 3; PRMT1 FP inh: 2

What do the screens show for `Cc1ccc2nc(-c3ccco3)c(Cc3ccsc3)n2c1`?
SIAE inh: 3; LEDGF integ inh: -1; TDP2 absorb: 4; UHRF1 MBD2 ctr: 23*; MBD2 DNA inh: 7; PRMT1 FP inh: 35*; PRMT1 confirm: 27*

Results for O=C(Nc1ccc(F)cc1)Nc1c(-c2ccc(C(F)(F)F)cc2)nc2ncccn12 ?
SIAE inh: 2; LEDGF integ inh: -2; TDP2 absorb: 0; UHRF1 MBD2 ctr: 3; MBD2 DNA inh: 3; PRMT1 FP inh: 2

How did Cc1[nH]n(-c2ccccc2)c(=O)c1C(=O)c1ccc([N+](=O)[O-])cc1 do in these assays?
SIAE inh: 11; LEDGF integ inh: -2; TDP2 absorb: 6; UHRF1 MBD2 ctr: -2; MBD2 DNA inh: 4; PRMT1 FP inh: 2

What do the screens show for `CCN(CC)c1ccc(C(=C2C=CC(=[N+](CC)CC)C=C2)c2ccccc2)cc1`?
SIAE inh: 13; LEDGF integ inh: 1; TDP2 absorb: 9; UHRF1 MBD2 ctr: -1; MBD2 DNA inh: -3; PRMT1 FP inh: 0

How did O=C(CSc1nnc(-c2cccc(Cl)c2)n1Cc1ccco1)Nc1ccc2c(c1)OCO2 do in these assays?
SIAE inh: 0; LEDGF integ inh: -1; TDP2 absorb: 4; UHRF1 MBD2 ctr: -2; MBD2 DNA inh: -4; PRMT1 FP inh: -1

Results for CCOc1ccccc1N1C(=O)CC(Nc2ccc(N3CCOCC3)cc2)C1=O (stereo not drawn) ?
SIAE inh: 9; LEDGF integ inh: 11; TDP2 absorb: 22; UHRF1 MBD2 ctr: -2; MBD2 DNA inh: 2; PRMT1 FP inh: 5

Results for CCN(CC)c1ccc(/C=N/n2c(-c3ccccc3Br)n[nH]c2=S)cc1 ?
SIAE inh: 4; LEDGF integ inh: -2; TDP2 absorb: -3; UHRF1 MBD2 ctr: -1; MBD2 DNA inh: 3; PRMT1 FP inh: 25*; PRMT1 confirm: 8

Results for COC(=O)[C@]12C[C@H](CC(=O)NCCC(C)C)C(=O)N(CCc3ccc(OC)c(OC)c3)C1=C[C@H](COCc1ccccc1)O[C@@H]2C ?
SIAE inh: -3; LEDGF integ inh: 2; TDP2 absorb: -3; UHRF1 MBD2 ctr: -1; MBD2 DNA inh: -3; PRMT1 FP inh: -3

What do the screens show for `Nc1c(Cl)cc(Cl)cc1C(=O)OCC(=O)N1CCCC1`?
SIAE inh: 4; LEDGF integ inh: 0; TDP2 absorb: 0; UHRF1 MBD2 ctr: -1; MBD2 DNA inh: 1; PRMT1 FP inh: -3

How did Fc1ccc(CSc2ccc(-c3ccco3)nn2)cc1 do in these assays?
SIAE inh: 6; LEDGF integ inh: 4; TDP2 absorb: -20; UHRF1 MBD2 ctr: 6; MBD2 DNA inh: 4; PRMT1 FP inh: 54*; PRMT1 confirm: -1

Results for Cc1cc(C)c(S(=O)(=O)/N=C2\C=C(Nc3ccc(C(=O)O)cc3)C(=O)c3ccccc32)c(C)c1 ?
SIAE inh: 18*; LEDGF integ inh: 43*; TDP2 absorb: 84*; UHRF1 MBD2 ctr: 8; MBD2 DNA inh: -3; PRMT1 FP inh: 14

How did COc1ccc(OC)c(-c2cc(C3CCN(c4cc(Cl)nc(N)n4)CC3)[nH]n2)c1 do in these assays?
SIAE inh: -2; LEDGF integ inh: 1; TDP2 absorb: 0; UHRF1 MBD2 ctr: -1; MBD2 DNA inh: -4; PRMT1 FP inh: 40*; PRMT1 confirm: -1

How did Cc1ccc2sc(N(CCCN(C)C)C(=O)c3ccc(S(=O)(=O)N(C)C)cc3)nc2c1C do in these assays?
SIAE inh: 3; LEDGF integ inh: -6; TDP2 absorb: 1; UHRF1 MBD2 ctr: 5; MBD2 DNA inh: 4; PRMT1 FP inh: 4
